Screens from PubChem.
mIAP inh: blocks mouse intestinal alkaline phosphatase. 0.2% of 330,000 active. AID 2806. purified mouse IAP, CDP-Star luminescence, 30 min. inhibition, % at 10 µM;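 active means inhibition of at least 40% at 10 µM in the primary screen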;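 further: plate controls were DMSO with enzyme for no effect and no enzyme wells for full effect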
hIAP act: increases human intestinal alkaline phosphatase activity | purified human IAP, CDP-Star luminescence, 30 min; stronger effect = higher value; 1 = vehicle-only enzyme, 0 = enzyme-free background | 0.16% of 330,000 active | activation factor at 10 µM | P09923;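 active means activation factor of the enzyme at least 2-fold when tested at 20 µM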
Target sequence (P09923 whole entry, looked up): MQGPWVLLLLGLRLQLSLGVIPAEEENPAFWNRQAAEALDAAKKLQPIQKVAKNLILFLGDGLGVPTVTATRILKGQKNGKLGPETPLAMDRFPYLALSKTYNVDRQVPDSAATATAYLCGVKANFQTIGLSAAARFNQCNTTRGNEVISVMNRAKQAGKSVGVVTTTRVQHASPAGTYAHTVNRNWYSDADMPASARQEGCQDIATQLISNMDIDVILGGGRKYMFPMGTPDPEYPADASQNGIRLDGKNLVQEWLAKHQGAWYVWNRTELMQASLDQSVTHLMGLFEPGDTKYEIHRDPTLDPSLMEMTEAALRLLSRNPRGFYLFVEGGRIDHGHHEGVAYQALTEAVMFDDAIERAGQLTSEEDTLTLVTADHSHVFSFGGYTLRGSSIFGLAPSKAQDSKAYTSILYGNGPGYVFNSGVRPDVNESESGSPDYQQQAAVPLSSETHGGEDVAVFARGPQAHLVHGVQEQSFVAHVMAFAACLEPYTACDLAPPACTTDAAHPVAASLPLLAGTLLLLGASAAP
mIAP activ: increases mouse intestinal alkaline phosphatase activity | 0.24% of 330,000 active | muIAP, CDP-Star luminescence, 30 min; stronger effect = higher value; 1 = vehicle-only enzyme signal, 0 = enzyme-free wells | activation factor at 10 µM | AID 2805;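 active means activation factor of at least 2 at 20 µM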
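also added = chemiluminescent substrate CDP-Star | test system = mouse IAP enzyme | signal = chemiluminescence readout | compound = DMSO-dissolved test compounds | incubation = 30 min at room temperature | benchmarks = DMSO wells, no-enzyme wells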
bIAP inhibitor: intestinal alkaline phosphatase (bovine) inhibition. inhibition, % at 20 µM. purified bovine IAP, CDP-star luminescence, 30 min. 190,000 tested, under 10 active;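 active means over 50% inhibition of intestinal alkaline phosphatase at 20 µM in the single-dose screen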
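System: Purified bovine intestinal alkaline phosphatase (IAP) enzyme | Input: IAP diluted 1/65,000,000 in the well | Also added: CDP-star chemiluminescent phosphatase substrate, 30 µM final | Dosing: 20 µM single dose | Times: Enzyme reaction for 30 min at room temperature | Detection: Luminescence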
bIAP act: increases bovine intestinal alkaline phosphatase activity; activation factor at 20 µM; 0.17% of 200,000 active; purified bovine IAP, CDP-star luminescence, 30 min; stronger effect = higher value; fold of DMSO-control signal, blank-subtracted;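 active means activation factor of 2 or more at 20 µM, a signal rise over negative controls twice the positive control's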
hIAP block: human IAP inhibition. P09923. purified IAP, CDP-Star luminescence, 30 min. inhibition, % at 10 µM. 0.12% of 330,000 active;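 active means inhibition reaching a set limit with compound at 10 µM in the primary screen, cut at about 35% in these data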;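 further: plate controls were DMSO wells with enzyme for no effect and no-enzyme buffer wells for full effect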
mIAP inh confirm: mouse IAP inhibition confirmation; shares compounds with mIAP inh; purified mouse IAP, CDP-Star luminescence, 30 min; inhibition, % at 10 µM; 4.7% of 11,000 active; AID 434971;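 active means inhibition of at least 40% at 10 µM in either of the two replicates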;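 further: plate controls were DMSO wells with enzyme for no effect and buffer wells lacking enzyme for full effect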
Numbers without * were called inactive; i = inactive; / = no result given. Hits are enriched below; roughly 0.79% of the tested compounds scored in any of these assays.

SMILES | mIAP inh | hIAP act | mIAP activ | bIAP inhibitor | bIAP act | hIAP block | mIAP inh confirm
CCCCOc1[nH]c2nc(-c3ccco3)n(Cc3ccco3)c(=N)c2c1C#N | 63.0* | 1.02 | 0.37 | -2.5 | 1 | -1.7 | 68.1*
NCCS(=O)(=O)O | -4.5 | 0.922 | 1.04 | / | / | 7.8 | /
CS(=O)(=O)N1CCC(Oc2ccccc2C(=O)N2CCN(CC3CC3)CC2)CC1 | -2.3 | 0.989 | 1.02 | 2.3 | 1 | 1.1 | /
CN1CCN(S(=O)(=O)c2ccc3[nH]c(=O)oc3c2)CC1 | 42.6* | 0.863 | 0.574 | 19.2 | 0.8 | 13.7 | 58.6*
O=C(NNC(=O)c1ccc(O)cc1O)c1ccc(-c2ccccc2)cc1 | 42.9* | 1.42 | 0.571 | / | / | -41.6 | 40.1*
O=C(Nc1cccc(F)c1)Nc1cccc(Cl)c1 | -259.3 | 1.14 | 3.59* | / | / | -13.9 | -110.7
S=c1[nH]nc(-c2cc(-c3ccco3)[nH]n2)n1-c1ccccc1Cl | 57.2* | 1.27 | 0.428 | -28.7 | 1.3 | -26.8 | 74.2*
O=C(CCN1C(=O)c2ccccc2C1=O)Nc1ccccc1C(F)(F)F | 4.5 | 0.972 | 0.955 | / | / | 2.8 | /
O=C(NCCCCc1ccccc1)Nc1cccc(F)c1 | -146.1 | 1.18 | 2.46* | / | / | -17.5 | -128.8
O=C(NCc1ccc2c(c1)OCO2)c1cc2c(s1)CSC2 | 44.9* | 0.852 | 0.551 | 12.6 | 0.9 | 14.8 | 59.1*
CC1=NN(c2ccc(C)cc2)C(=O)/C1=C/c1ccc(-c2cc([N+](=O)[O-])ccc2O)o1 | 32.7 | 0.961 | 0.673 | / | / | 3.9 | /
C#CCOCCOCCOCCNc1nc(N2CCN(C(=O)CCCCCCCCCCNC(=O)[C@H]([C@@H](C)CC)n3cc(CCCCCN)nn3)CC2)nc(N2CCN(C(=O)CCCCCCCCCCNC(=O)[C@H]([C@@H](C)CC)n3cc(CCCCN=C(N)N)nn3)CC2)n1 | i | 1.16 | 17.6* | / | / | -16.3 | i
O=C(NNC(=S)NC(=O)c1cccs1)c1ccc(O)cc1 | 59.5* | 1.62 | 0.405 | / | / | -61.8 | 63.9*
Oc1cc(O)c2c(c1)O[C@H](c1ccc(O)c(O)c1)[C@H](O)C2 | 81.7* | 0.811 | 0.183 | / | / | 18.9 | 61.9*
Cc1ccc(NC(=O)CN(C)S(=O)(=O)c2ccc3[nH]c(=O)oc3c2)c(C)c1 | 62.6* | 0.945 | 0.374 | / | / | 5.5 | 88.2*
C/C(CC(=O)Nc1ccc2ccccc2c1)=N\NC(=O)c1ccc(O)c(O)c1 | 46.5* | 1.06 | 0.535 | / | / | -5.6 | 67.0*
COc1ccc(N2CCN(C(C)C(=O)N3CCCC3)CC2)cc1 (configuration not stated) | -16.2 | 1 | 1.16 | 6.6 | 0.9 | -0.4 | /
S=C(NCc1ccc(Cl)cc1Cl)NC1CCCCC1 | -440.5 | 1.32 | 5.41* | 3.3 | 1 | -31.8 | -93.0
O=c1c(OC2OC(CO)C(O)C(O)C2OC2OC(CO)C(O)C(O)C2O)c(-c2ccc(O)cc2)oc2cc(O)cc(O)c12 (configuration not stated) | 43.3* | 1.11 | 0.567 | / | / | -11.2 | 55.4*
CCOc1ccc(NC(=O)Cn2nnc(-c3ccc(C(N)=O)cc3)n2)cc1S(=O)(=O)N1CCCC1 | -7.6 | 1.1 | 1.08 | / | / | -9.6 | /
Oc1cccc(C=NCc2ccccc2)c1O | 57.7* | 1.06 | 0.423 | 15.9 | 0.8 | -6.0 | 62.8*
O=C1CC(c2ccco2)CC(O)=C1C=Nc1cc(Cl)ccc1Cl (configuration not stated) | 39.8 | 0.985 | 0.602 | -2.2 | 1 | 1.5 | /
CC(C)c1ccc(N(C(=O)c2ccco2)C(C(=O)NC2CCCC2)c2ccncc2)cc1 (configuration not stated) | 2.4 | 1 | 0.976 | / | / | -0.4 | /
COC(=O)c1ccc(NC(=O)CSc2nnc(-c3cccnc3)o2)cc1 | 11.3 | 0.917 | 0.887 | / | / | 8.3 | /
CCN(CC)CCNC(=O)c1ccc(NC(=O)Nc2cccc3ccccc23)cc1 | -214.4 | 1.54 | 3.14* | / | / | -54.3 | -159.6
SMILES | mIAP inh | hIAP act | mIAP activ | bIAP inhibitor | bIAP act | hIAP block | mIAP inh confirm
COc1ccc([C@H]2CC(=O)C=C(c3ccc(Cl)c(Cl)c3)C2)cc1 | 4.8 | 0.826 | 0.952 | / | / | 17.4 | /
CCCOc1nc(SCCC)nc2c1cnn2-c1ccccc1 | -6.0 | 0.9 | 1.06 | / | / | 10.0 | /
N#CC1=C2SCN(c3ccc(F)cc3)CN2C(=O)CC1c1cccc(F)c1 (configuration not stated) | 60.4* | 0.883 | 0.396 | 10.7 | 0.9 | 11.7 | 59.3*
N#Cc1ccc(/C=N/NC(=S)Nc2ccc(S(=O)(=O)N3CCOCC3)cc2)cc1 | 16.7 | 1 | 0.833 | / | / | -0.4 | /
Cc1ccc(/C=c2\sc3nc(-c4ccco4)nn3c2=O)o1 | 60.1* | 1.03 | 0.399 | -5.1 | 1.1 | -2.6 | 81.4*
CCOC(=O)c1ccc(NC(=O)Nc2ccc3c(c2)OCCO3)cc1 | -192.3 | 1.12 | 2.92* | -6.1 | 1.1 | -12.2 | -106.4
CCC1CCCCN1CCCNC(=O)c1ccc(CS(=O)(=O)Cc2ccc(Cl)cc2)o1 (configuration not stated) | 1.0 | 1.23 | 0.99 | / | / | -22.5 | /
CC(=O)NCc1ccc(-c2csc(NC(=O)CCc3nc4ccccc4c(=O)[nH]3)n2)s1 | 45.5* | 1.02 | 0.545 | / | / | -2.0 | 44.8*
COC(=O)c1ccc(NC(=O)Nc2ccc(F)cc2)cc1 | -77.9 | 0.992 | 1.78 | 25.3 | 0.7 | 0.8 | /
O=C1/C(=C\c2ccco2)SC(=S)N1C1CCS(=O)(=O)C1 (configuration not stated) | 63.6* | 1 | 0.364 | / | / | -0.5 | 70.9*
O=C(COC(=O)COc1ccccc1)Nc1ncc([N+](=O)[O-])s1 | 62.8* | 1.28 | 0.372 | / | / | -28.5 | 69.3*
CSc1cccc(NC(=O)CC2Oc3ccccc3NC2=O)c1 (configuration not stated) | 0.4 | 1.03 | 0.996 | / | / | -2.7 | /
Cc1cccc(N(C(=O)c2ccc(CN3CCOCC3)o2)C(C(=O)NC(C)(C)C)c2ccc(F)cc2)c1 (configuration not stated) | -2.9 | 1.16 | 1.03 | -0.5 | 1 | -15.6 | /
O=C1CC(c2ccccc2)c2c(O)cc(O)cc2O1 (configuration not stated) | -2.8 | 0.94 | 1.03 | 14.3 | 0.9 | 6.0 | /
Cc1ccc2cc(C(c3nnnn3Cc3ccccc3)N3CCc4ccccc43)c(=O)[nH]c2c1 (configuration not stated) | 8.0 | 1.05 | 0.92 | 5.7 | 0.9 | -5.3 | /
O=C(COC(=O)c1c(F)cccc1F)Nc1ccc(N2CCCCC2)cc1 | 18.8 | 0.946 | 0.812 | / | / | 5.4 | /
CCOC(=O)c1c(-c2ccc(C)o2)csc1NC(=O)CN1CCCCC1 | 14.8 | 0.921 | 0.852 | -6.3 | 1.1 | 7.9 | /
O=C(NCCO)Nc1ccc2nc(-c3ccco3)c(-c3ccco3)nc2c1 | 41.8* | 1.06 | 0.582 | 7.3 | 0.9 | -5.7 | 49.3*
CCN1C/C(=C/c2cccc([N+](=O)[O-])c2)C(=O)/C(=C/c2cccc([N+](=O)[O-])c2)C1 | / | / | / | 2.5 | 1 | / | /
O=S(=O)(c1ccc(NC(=S)N/N=C/c2ccc(O)c(O)c2)cc1)N1CCOCC1 | 70.5* | 0.655 | 0.295 | / | / | 34.5 | 75.5*
